Source: article PMC2943143 (Biochemical pharmacology, 2010)

Test system: calf thymus double-stranded DNA (dsDNA)
Test: Thermal transition of DNA
Assay type: binding
Conditions: 15 μM compound, calf thymus dsDNA 6 μg/ml, pH 7.0
Method in brief: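 Calf thymus dsDNA (6 μg/ml) in 0.1 M sodium phosphate pH 7.0 with 1% DMSO was tested with or without test compound, with ethidium bromide as intercalator control. Samples were equilibrated at 78 °C for 10 min, then raised 1 °C every 2 min. Absorbance was recorded on a spectrophotometer with a thermoelectric cell holder, and compound-only absorbance was subtracted to give Tm.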

SMILES: CC[n+]1c(-c2ccccc2)c2cc(N)ccc2c2ccc(N)cc21 [ethidium bromide, reference compound]
- effect on melting temperature (Tm) / thermal transition of dsDNA: clear shift of thermal transition
